Data set [1] deals with T1, Diacylglycerol lipase-alpha (Mus musculus, UniProt Q6WQJ1).
T1 sequence (Q6WQJ1 whole entry): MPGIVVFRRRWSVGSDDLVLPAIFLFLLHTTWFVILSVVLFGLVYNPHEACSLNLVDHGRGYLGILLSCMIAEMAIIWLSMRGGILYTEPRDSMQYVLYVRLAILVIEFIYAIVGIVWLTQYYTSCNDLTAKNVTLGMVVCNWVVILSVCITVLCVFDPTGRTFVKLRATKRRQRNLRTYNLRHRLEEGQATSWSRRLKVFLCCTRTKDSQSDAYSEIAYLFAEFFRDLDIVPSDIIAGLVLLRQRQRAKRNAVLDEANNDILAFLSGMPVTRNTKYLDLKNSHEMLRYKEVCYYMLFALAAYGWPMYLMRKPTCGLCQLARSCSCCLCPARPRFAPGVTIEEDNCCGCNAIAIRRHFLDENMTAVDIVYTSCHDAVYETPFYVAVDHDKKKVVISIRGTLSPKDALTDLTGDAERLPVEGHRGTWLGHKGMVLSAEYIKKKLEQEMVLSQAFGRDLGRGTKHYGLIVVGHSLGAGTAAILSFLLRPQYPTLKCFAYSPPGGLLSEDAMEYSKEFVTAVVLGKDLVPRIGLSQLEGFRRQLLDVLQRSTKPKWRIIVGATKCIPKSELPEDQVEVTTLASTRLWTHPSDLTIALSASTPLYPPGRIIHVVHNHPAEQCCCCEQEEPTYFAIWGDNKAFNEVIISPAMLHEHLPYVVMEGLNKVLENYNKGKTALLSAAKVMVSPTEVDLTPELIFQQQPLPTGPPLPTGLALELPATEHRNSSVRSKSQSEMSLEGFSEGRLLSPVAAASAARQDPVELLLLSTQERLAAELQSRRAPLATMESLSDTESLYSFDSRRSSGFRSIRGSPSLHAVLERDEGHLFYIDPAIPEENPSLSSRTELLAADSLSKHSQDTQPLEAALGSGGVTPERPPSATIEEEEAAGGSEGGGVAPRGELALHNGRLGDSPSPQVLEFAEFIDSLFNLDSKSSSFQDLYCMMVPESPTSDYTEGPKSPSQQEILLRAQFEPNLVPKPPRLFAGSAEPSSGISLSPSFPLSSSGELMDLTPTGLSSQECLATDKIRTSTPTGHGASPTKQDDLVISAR
Put plainly: Inhibition of mouse DAGL-alpha expressed in HEK293T cell membranes pre-incubated for 20 mins before PNP-butyrate substrate addition and measured after 30 mins by surrogate substrate assay. The format is cell-based. The method in brief:
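mDAGL-α membrane fraction from transiently transfected HEK293T cells, at 0.05 μg/μL final, in 50 mM Hepes pH 7.2. Inhibitor in DMSO was preincubated 20 min, then PNP-butyrate was added (0.3 mM final; 5% DMSO final). After 30 min at 20 °C, OD was read at 420 nm. Background from 10 μM THL was subtracted and values normalized to DMSO control. Plates were kept if Z′ > 0.6. N = 2, n = 2.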

Data set [2] is described as follows: Dissociation constant, pKa of the compound. The format is physicochemical.
The target of data set [3] is T1, Diacylglycerol lipase-alpha. The data set can be described thus: Inhibition of mouse DAGL-alpha expressed in HEK293T cell membranes assessed as inhibition constant without pre-incubation, measured continuously from t=0 with 600 uM PNP-butyrate by surrogate substrate assay.
For data set [4], the target named is T2, Diacylglycerol lipase-alpha (Mus musculus) (UniProt Q6WQJ1).
T2 sequence (whole entry): T1 sequence (Q6WQJ1 whole entry)
Put plainly: Inhibition of mouse DAGL-alpha expressed in HEK293T cell membranes assessed as inactivation constant pre-incubated for 20 mins before PNP-butyrate substrate addition and measured after 30 mins by surrogate substrate assay. In kind it is cell-based.

Data set [5] addresses T2, Diacylglycerol lipase-alpha (Mus musculus). Put plainly: Inhibition of mouse DAGL-alpha expressed in HEK293T cell membranes assessed as inactivation constant measured continuously from t=0 without pre-incubation by kinetic PNP-butyrate substrate assay.

These results are taken from ChEMBL document CHEMBL4373725, “Structure Kinetics Relationships and Molecular Dynamics Show Crucial Role for Heterocycle Leaving Group in Irreversible Diacylglycerol Lipase Inhibitors” (J Med Chem, 2019).

Structures are written as SMILES.

By pKa is commonly meant the negative logarithm of the acid dissociation constant. A higher pKa goes with a group that holds its proton tightly. The Ki is a dissociation constant, usually derived from enzyme kinetics or from competition with a known ligand.

In the case of `O=C(N1CCCC[C@@H]1Cc1ccccc1)n1cnc(C(O)(c2ccc(F)cc2)c2ccc(F)cc2)c1`, in data set [1] (read-out: pIC50 (converted)), the IC50 was above 31600 nM. In data set [2], this compound displayed a pKa of 14.4.

`Cc1ccc(-c2cnc3nc(C(=O)CCCCCc4ccccc4)oc3c2)cc1`: the IC50 in data set [1] (read-out: pIC50 (converted)) was 2.51 nM. The Ki in data set [3] was found to be 0.23 nM.

As for `O=C(N1CCCC[C@@H]1Cc1ccccc1)n1ncc(C(O)(c2ccc(F)cc2)c2ccc(F)cc2)n1`, the IC50 in data set [1] (read-out: pIC50 (converted)) is 3.02 nM. In data set [4], the Kinact was 0.22 min⁻¹. The pKa in data set [2] was 9.3. Besides, the Ki in data set [3] is 10.4 nM.

With `C#CCO[C@@H]1CC[C@H](Cc2ccccc2)N(C(=O)n2ncc(C(O)(c3ccc(F)cc3)c3ccc(F)cc3)n2)C1`, the IC50 in data set [1] (read-out: pIC50 (converted)) was below 1 nM. In data set [5], the Kinact came out at 0.058 min⁻¹. The Ki in data set [3] was 0.27 nM.

As for `O=C(N1CCCC[C@@H]1Cc1ccccc1)n1ccc(C(O)(c2ccc(F)cc2)c2ccc(F)cc2)n1`, the IC50 in data set [1] (read-out: IC50) is 210 nM. Also, in data set [4], the Kinact turned out to be 0.08 min⁻¹. The pKa in data set [2] was determined as 14.2. For the same compound, the Ki in data set [3] was 10800 nM.

In the case of `O=C(N1CCCC[C@@H]1Cc1ccccc1)n1cc(C(O)(c2ccc(F)cc2)c2ccc(F)cc2)nn1`, the IC50 in data set [1] (read-out: pIC50 (converted)) was 3.8 nM. The Kinact in data set [4] was found to be 0.32 min⁻¹. In addition, the pKa in data set [2] is 9.3. In addition, the inhibition constant (Ki) in data set [3] was determined as 339 nM.

`O=C(N1CCCCC1Cc1ccccc1)n1cc(-c2ccc(-c3ccccc3)cc2)nn1` (stereo unspecified): the IC50 in data set [1] (read-out: pIC50 (converted)) is below 1 nM. For the same compound, the Kinact in data set [4] turned out to be 0.08 min⁻¹. The Ki in data set [3] is 0.35 nM.

`O=C(N1CCCC[C@@H]1Cc1ccccc1)n1cnc(C(O)(c2ccc(F)cc2)c2ccc(F)cc2)n1`: the IC50 in data set [1] (read-out: IC50) came out at 3400 nM. Moreover, the Kinact in data set [4] was 0.075 min⁻¹. In addition, in data set [2], the pKa turned out to be 10. In addition, the Ki in data set [3] worked out at 13800 nM.
